Measurements gathered from unrelated publications.
Target: cAMP-dependent protein kinase catalytic subunit PRKX (PRKX, Homo sapiens, UniProt P51817)
Residues used in one study (P51817 1-358): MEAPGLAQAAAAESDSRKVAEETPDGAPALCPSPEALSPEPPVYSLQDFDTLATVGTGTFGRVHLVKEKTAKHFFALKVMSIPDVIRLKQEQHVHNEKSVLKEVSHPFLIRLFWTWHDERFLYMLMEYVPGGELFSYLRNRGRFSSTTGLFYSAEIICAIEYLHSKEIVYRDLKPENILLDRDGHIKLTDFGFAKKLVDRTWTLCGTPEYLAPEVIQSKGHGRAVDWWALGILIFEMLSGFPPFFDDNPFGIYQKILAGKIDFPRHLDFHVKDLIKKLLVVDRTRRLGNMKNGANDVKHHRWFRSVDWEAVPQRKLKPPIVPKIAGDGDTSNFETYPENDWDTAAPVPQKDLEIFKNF

`NS(=O)(=O)c1cc(NC(=O)C2(c3ccccc3Cl)CC2)ccc1Oc1cccc(Cl)c1` has a remaining binding of 77% (cell-free assay, competition with immobilised ligand; 1 µM).
For `O=C1NC(=O)c2cc(Nc3ccc(F)cc3)c(Nc3ccc(F)cc3)cc21`, the remaining signal was 103% (cell-free assay; 0.5 µM).
`CNC(=O)c1cc(Oc2ccc(NC(=O)Nc3ccc(Cl)c(C(F)(F)F)c3)cc2)ccn1` has an inhibition of 8% (enzyme activity, inhibitor; 0.3 µM).
With `O=C(Nc1cccnn1)N1CCC(=Cc2cccc(Oc3ccc(C(F)(F)F)cn3)c2)CC1` the remaining binding was 87% (cell-free assay, competition with immobilised ligand; 1 µM).
`CCOc1cc(-c2nncn2C)ccc1Nc1ncc2cc(C)nc(NCC(C)(C)C)c2n1` has an inhibition of less than 15% (enzyme activity, inhibitor, FRET; 1 µM).
For `COc1cc2ncnc(Nc3ccc(Oc4ccccc4)cc3C)c2cc1OC`, the inhibition was 6% (enzyme activity, inhibitor; 1 µM).
For `Cc1ccc(Nc2nccc(N(C)c3ccc4c(C)n(C)nc4c3)n2)cc1S(N)(=O)=O`, the inhibition was 88% (enzyme activity, inhibitor; 10 µM).
`C[C@@]1(Cc2ccc(C#N)cc2)C(=O)N(c2cc(Cl)cc(Cl)c2)c2ncc(C(=O)NC3(c4nc(C5CCC5)no4)CC3)n21` has a remaining binding of 100% (cell-free assay, competition with immobilised ligand; 1 µM).
`O=C(Nc1cnn(-c2csc(C(=O)NC3COC3)c2)c1)Nc1c(F)cccc1Cl` has a remaining activity of 91.5% (enzyme activity, inhibitor; 5 µM).
`Cc1cnc(NC2CCOCC2)nc1-n1cnc(C(=O)NC(CN)c2cc(F)cc(Cl)c2)c1` (centres unmarked) has a remaining activity of 24% (enzyme activity, inhibitor, radiometric; 1 µM).
With `Cc1ccc(NC(=O)c2ccc(C)c(C(F)(F)F)c2)cc1C#Cc1nn(C2CCC(O)CC2)c2ncnc(N)c12` (centres unmarked) the remaining signal was 105% (cell-free assay; 10 µM).
For `CCCOc1ccc(OC)c(F)c1C(=O)c1ccc(C(=O)N[C@@H]2CNC[C@H]2NC(=O)c2ccc3[nH]ncc3c2)cc1`, the remaining activity was 5% (enzyme activity, inhibitor; 0.5 µM).
`O=C1NC(c2ccccn2)Sc2ccccc21` (centres unmarked) has a remaining binding of 100% (cell-free assay, competition with immobilised ligand; 1 µM).
`CCCS(=O)(=O)Nc1ccc(F)c(C(=O)c2c[nH]c3ncc(-c4ccc(Cl)cc4)cc23)c1F` gave an inhibition of less than 10% (enzyme activity, inhibitor; 1 µM).
For `CC/C(=N\NC(=O)C(C)Nc1ccccc1)c1ccc(O)c(C)c1O` (centres unmarked), the inhibition was 45.2% (enzyme activity, inhibitor; 0.1 µM).
With `C[C@H](c1cccc(C#N)c1)n1cc(Cl)cc(C(N)=O)c1=N` the remaining binding was 100% (cell-free assay, competition with immobilised ligand; 1 µM).
The remaining binding of `CN(C)c1nccc(-c2cnc3ncccn23)n1` is reported as 94% (binding; 1 µM).
`O=c1cc(-c2cccc3c2Sc2ccccc2S3)oc(N2CCOCC2)c1` gave a remaining activity of 113% (enzyme activity, inhibitor; 0.5 µM).
The inhibition of `CN1CC(Oc2cnc(C#N)cc2-c2ccn3nc(NC(=O)C4CC4)cc3c2)C1` is reported as 5% (enzyme activity, inhibitor; 1 µM).
`Cn1cnc(Br)c1C1=CN(c2ncnc3[nH]cnc23)CCS1` has an inhibition of 92.8% (enzyme activity, inhibitor, radiometric; 2 µM).
For `N#Cc1ccc(Nc2ccc3[nH]c(=O)[nH]c3c2)c(Cl)c1`, the remaining binding was 100% (cell-free assay, competition with immobilised ligand; 1 µM).
For `CC(C)(C)c1nc(-c2cccc(NS(=O)(=O)c3c(F)cccc3F)c2F)c(-c2ccnc(N)n2)s1`, the remaining activity was 77% (enzyme activity, inhibitor, radiometric; 1 µM).
For `CO[C@@H](C)c1c(Nc2ccc([C@H](N(C)C(=O)C3CCS(=O)(=O)CC3)C(F)(F)F)cc2)cnc2cc(Cl)nn12`, the remaining binding was 88% (cell-free assay, competition with immobilised ligand; 1 µM).
For `Cc1cc(NC(=O)c2cccc3cc(-c4cccc5[nH]nc(N)c45)ccc23)ccc1F`, the activity vs control was 101% (enzyme activity, inhibitor; 0.1 µM).
`CCN(CC)CCNC(=O)c1c(C)[nH]c(/C=C2\C(=O)Nc3ccc(F)cc32)c1C` gave an inhibition of 15% (enzyme activity, inhibitor; 10 µM).
For `CS(=O)(=O)N1CCCC(NC(=O)[C@H](CCC2CCCCC2)NC(=O)c2ccc(CNc3ncnc4c3nnn4-c3ccccc3)cc2)C1` (some centres unmarked), the remaining binding was 100% (cell-free assay, competition with immobilised ligand; 0.1 µM).
